Active and inactive are the calls of the source. No cut-off for these calls is given here.
System: not listed separately
Assay: Cytotoxicity against mouse Peritoneal macrophage
Assay type: toxicity, cell-based
Settings: peritoneal macrophages

SMILES | CC50 [µM]
CC(C)(C)OC(=O)N[C@H]1Cc2ccc(cc2)Oc2ccc(cc2NC(=O)c2ccccn2)CCNC(=O)[C@H](Cc2ccccc2)NC1=O | > 64
CC(C)(C)OC(=O)N[C@H]1Cc2ccc(cc2)Oc2ccc(cc2)C(=O)CNC(=O)[C@H](Cc2ccccc2)NC1=O | > 64

System: Trypanosoma brucei
Assay: Antitrypanosomal activity against axenic culture of Trypanosoma brucei Squib 427 infected in human MRC-5 SV2 cells assessed as reduction in parasite growth incubated for 72 hrs by resazurin reagent based fluorescence analysis
Assay type: functional, organism-based
Settings: not given
How it was run: (§1)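 Trypomastigotes were grown axenically in culture medium. Growth reduction was determined by the previously reported method, with and without added inhibitor.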

SMILES | Activity
CC(C)C[C@@H]1NC(=O)[C@@H](NC(=O)OC(C)(C)C)Cc2ccc(cc2)Oc2ccc(cc2NC(=O)c2ccccn2)C(=O)CNC1=O | inactive
CC(C)(C)OC(=O)N[C@H]1CCc2ccc(cc2)Oc2ccc(cc2NC(=O)c2ccccn2)C(=O)CNC(=O)[C@H](Cc2ccccc2)NC1=O | inactive
CC(C)(C)OC(=O)N[C@H]1Cc2ccc(cc2)Oc2ccc(cc2NC(=O)c2ccccn2)CCNC(=O)[C@H](Cc2ccccc2)NC1=O | inactive
COc1ccc(C[C@H](NC(=O)OC(C)(C)C)C(=O)N[C@@H](Cc2ccccc2)C(=O)NCC(=O)c2cccc(NC(=O)c3ccccn3)c2)cc1 | inactive
CC(C)(C)OC(=O)N[C@H]1Cc2ccc(cc2)Oc2ccc(cc2NC(=O)c2ccccn2)C(=O)CNC(=O)[C@@H](Cc2ccccc2)NC1=O | inactive
CC(=O)N[C@H]1Cc2ccc(cc2)Oc2ccc(cc2NC(=O)c2ccccn2)C(=O)CNC(=O)[C@H](Cc2ccccc2)NC1=O | inactive
CC(C)(C)OC(=O)N[C@H]1Cc2ccc(cc2)Oc2ccc(cc2NC(=O)c2ccccn2)C(=O)CNC(=O)[C@H](c2ccccc2)NC1=O | inactive
CC(C)(C)C(=O)N[C@H]1Cc2ccc(cc2)Oc2ccc(cc2NC(=O)c2ccccn2)C(=O)CNC(=O)[C@H](Cc2ccccc2)NC1=O | inactive
C[C@@H]1NC(=O)[C@@H](NC(=O)OC(C)(C)C)Cc2ccc(cc2)Oc2ccc(cc2NC(=O)c2ccccn2)C(=O)CNC1=O | inactive

System: Trypanosoma brucei rhodesiense
Assay: Antitrypanosomal activity against axenic culture of Trypanosoma brucei rhodesiense infected in human MRC-5 SV2 cells assessed as reduction in parasite growth incubated for 72 hrs by resazurin reagent based fluorescence analysis
Assay type: functional, organism-based
Settings: not given
How it was run: as §1

SMILES | Activity
CC(C)C[C@@H]1NC(=O)[C@@H](NC(=O)OC(C)(C)C)Cc2ccc(cc2)Oc2ccc(cc2NC(=O)c2ccccn2)C(=O)CNC1=O | Active
CC(C)(C)OC(=O)N[C@H]1CCc2ccc(cc2)Oc2ccc(cc2NC(=O)c2ccccn2)C(=O)CNC(=O)[C@H](Cc2ccccc2)NC1=O | Active
CC(C)(C)OC(=O)N[C@H]1Cc2ccc(cc2)Oc2ccc(cc2NC(=O)c2ccccn2)CCNC(=O)[C@H](Cc2ccccc2)NC1=O | Active
COc1ccc(C[C@H](NC(=O)OC(C)(C)C)C(=O)N[C@@H](Cc2ccccc2)C(=O)NCC(=O)c2cccc(NC(=O)c3ccccn3)c2)cc1 | Active
CC(C)(C)OC(=O)N[C@H]1Cc2ccc(cc2)Oc2ccc(cc2NC(=O)c2ccccn2)C(=O)CNC(=O)[C@@H](Cc2ccccc2)NC1=O | Active
CC(=O)N[C@H]1Cc2ccc(cc2)Oc2ccc(cc2NC(=O)c2ccccn2)C(=O)CNC(=O)[C@H](Cc2ccccc2)NC1=O | Active
CC(C)(C)OC(=O)N[C@H]1Cc2ccc(cc2)Oc2ccc(cc2NC(=O)c2ccccn2)C(=O)CNC(=O)[C@H](c2ccccc2)NC1=O | Active
CC(C)(C)C(=O)N[C@H]1Cc2ccc(cc2)Oc2ccc(cc2NC(=O)c2ccccn2)C(=O)CNC(=O)[C@H](Cc2ccccc2)NC1=O | Active
C[C@@H]1NC(=O)[C@@H](NC(=O)OC(C)(C)C)Cc2ccc(cc2)Oc2ccc(cc2NC(=O)c2ccccn2)C(=O)CNC1=O | Active

System: not listed separately
Assay: Cytotoxicity against human MRC5 cells
Assay type: toxicity, cell-based
Settings: not given

SMILES | CC50 [µM]
CC(C)(C)OC(=O)N[C@H]1Cc2ccc(cc2)Oc2ccc(cc2NC(=O)c2ccccn2)C(=O)CNC(=O)[C@H](Cc2ccccc2)NC1=O | > 64
CC(C)(C)OC(=O)N[C@H]1Cc2ccc(cc2)Oc2ccc(cc2)C(=O)CNC(=O)[C@H](Cc2ccccc2)NC1=O | > 64
CC(=O)Nc1cc2ccc1Oc1ccc(cc1)C[C@H](NC(=O)OC(C)(C)C)C(=O)N[C@@H](Cc1ccccc1)C(=O)NCC2=O | > 64
